Laboratory results taken from ChEMBL document CHEMBL3860034, “Development of Potent and Selective S. aureus Sortase A Inhibitors Based on Peptide Macrocycles” (ACS Med Chem Lett, 2016).
*1 amine or outer side, *2 acyl side, *3 side chain or, on linkers, in order; H or OH if unused. Where a SMILES comes first, the peptide text is derived from it. Bridges are numbered along the chain shown (N, C = ends). TBMB = c1c(C[*:1])cc(C[*:3])cc1C[*:2]; mXylylene = c1cc(C[*:1])cc(C[*:2])c1

What follows are compounds tested against T1, Sortase A (Staphylococcus aureus, UniProt Q9S446) (assay: Inhibition of Staphylococcus aureus His6-biotinylated SrtA expressed in Escherichia coli XL1-blue using Dabcyl-LPETG-Edans as substrate assessed as residual activity by fluorescence assay).
T1 sequence (Q9S446 whole entry): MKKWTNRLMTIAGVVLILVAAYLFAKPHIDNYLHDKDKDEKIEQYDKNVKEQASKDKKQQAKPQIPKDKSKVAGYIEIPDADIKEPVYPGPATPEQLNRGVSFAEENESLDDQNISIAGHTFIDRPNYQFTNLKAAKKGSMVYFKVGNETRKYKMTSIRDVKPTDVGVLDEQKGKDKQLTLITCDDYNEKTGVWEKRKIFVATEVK
Procedure, shortened: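 (His)6-SrtA26−206 from E. coli XL1-blue, purified by Ni affinity and gel filtration. Enzyme at 2.5 μM incubated with varied peptide concentrations (up to 300 μM). Residual activity measured with 20 μM Dabcyl-LPETG-Edans and 200 μM triglycine in 50 mM Tris-Cl pH 7.4, 150 mM NaCl, 5 mM CaCl2, 0.1% BSA, 37 °C. Fluorescence read at ex 350/em 480 nm. Ki from Supporting Information equations; at least three measurements.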

`CC[C@H](C)[C@@H]1NC(=O)[C@H](C)NC(=O)[C@@H](NC(=O)[C@H](C)N)CSCc2cc3cc(c2)CSC[C@H](C(=O)NCC(N)=O)NC(=O)[C@H](CCCNC(=N)N)NC(=O)[C@@H]2CCCN2C(=O)[C@H](CCC(N)=O)NC(=O)[C@H](CSC3)NC(=O)[C@@H]2CCCN2C(=O)[C@@H]2CCCN2C(=O)[C@H](CC(C)C)NC1=O` and `CC[C@H](C)[C@@H]1NC(=O)[C@H](C)NC(=O)[C@@H](NC(=O)[C@H](C)N)CSCc2cc3cc(c2)CSC[C@H](NC(=O)[C@@H]2CCCN2C(=O)[C@@H]2CCCN2C(=O)[C@H](CC(C)C)NC1=O)C(=O)N[C@@H](CCC(N)=O)C(=O)N1CCC[C@H]1C(=O)N[C@@H](CCCNC(=N)N)C(=O)N[C@H](C(=O)NCC(N)=O)CSC3` are the same in Ki: 21.5 µM for the first, 21.5 µM for the second.

`CC[C@H](C)[C@@H]1NC(=O)[C@H](CO)NC(=O)[C@@H](NC(=O)[C@H](C)N)CSCc2cc3cc(c2)CSC[C@H](NC(=O)[C@@H]2CCCN2C(=O)[C@@H]2CCCN2C(=O)[C@H](CC(C)C)NC1=O)C(=O)N[C@H](CC(N)=O)C(=O)N1CCC[C@H]1C(=O)N1CCC[C@H]1C(=O)N[C@@H](CCC(N)=O)C(=O)N[C@H](C(=O)NCC(N)=O)CSC3` and `CC[C@H](C)[C@@H]1NC(=O)[C@H](CO)NC(=O)[C@@H](NC(=O)[C@H](C)N)CSCc2cc3cc(c2)CSC[C@H](NC(=O)[C@@H]2CCCN2C(=O)[C@@H]2CCCN2C(=O)[C@H](CC(C)C)NC1=O)C(=O)N[C@@H](CC(N)=O)C(=O)N1CCC[C@H]1C(=O)N1CCC[C@H]1C(=O)N[C@@H](CCC(N)=O)C(=O)N[C@H](C(=O)NCC(N)=O)CSC3` are the same in Ki: 11.1 µM for the first, 11.1 µM for the second.

Going from `CC(C)C[C@@H]1NC(=O)[C@H](CCC(N)=O)NC(=O)[C@@H]2CCCN2C(=O)[C@@H](NC(=O)[C@H](C)N)CSCc2cccc(c2)CSC[C@@H](C(=O)NCC(N)=O)NC(=O)[C@@H]2CCCN2C(=O)[C@@H]2CCCN2C1=O` (H-ACPQLPPCG-NH2; linker 2-8 via mXylylene) to `CC(C)C[C@@H]1NC(=O)[C@@H](NC(=O)[C@H](C)N)CSCc2cc3cc(c2)CSC[C@H](NC(=O)[C@@H]2CCCN2C(=O)[C@@H]2CCCN2C(=O)[C@H](CC(C)C)NC(=O)[C@H](CCC(N)=O)NC1=O)C(=O)N[C@@H](CO)C(=O)N[C@@H](CO)C(=O)N1CCC[C@H]1C(=O)N[C@H](C(=O)NCC(N)=O)CSC3` (H-ACLQLPPCSSPCG-NH2; linker 2-8-12 via TBMB), the Ki rises from 4.9 µM to 11.6 µM (2.4-fold). The first binds more tightly here.

Compared with `CC(C)C[C@@H]1NC(=O)[C@@H]2CCCN2C(=O)[C@@H](NC(=O)[C@H](C)N)CSCc2cc3cc(c2)CSC[C@H](NC(=O)[C@@H]2CCCN2C(=O)[C@@H]2CCCN2C(=O)[C@H](CC(C)C)NC1=O)C(=O)N[C@@H](C)C(=O)N[C@@H](CC(=O)O)C(=O)N[C@@H](CC(=O)O)C(=O)N[C@H](C(=O)NCC(N)=O)CSC3` (H-ACPLLPPCADDCG-NH2; linker 2-8-12 via TBMB), `CC(C)C[C@@H]1NC(=O)[C@H](CO)NC(=O)[C@@H]2CSCc3cc(cc(c3)CSC[C@H](NC(=O)[C@H](C)N)C(=O)N3CCC[C@H]3C(=O)N[C@@H](CC(C)C)C(=O)N[C@@H](CC(C)C)C(=O)N3CCC[C@H]3C(=O)N3CCC[C@H]3C(=O)N2)CSC[C@@H](C(=O)NCC(=O)O)NC(=O)[C@H](CC(=O)O)NC1=O` (H-ACPLLPPCSLDCG-OH; linker 2-8-12 via TBMB) is 2-fold lower in Ki: 3 µM for the first, 1.5 µM for the second.

`CC[C@H](C)[C@@H]1NC(=O)CNC(=O)[C@H](CCC(N)=O)NC(=O)[C@@H](NC(=O)[C@H](C)N)CSCc2cc3cc(c2)CSC[C@H](NC(=O)[C@@H]2CCCN2C(=O)[C@@H]2CCCN2C(=O)[C@H](CC(C)C)NC1=O)C(=O)NCC(=O)N[C@@H](CCCNC(=N)N)C(=O)NCC(=O)NCC(=O)NCC(=O)N[C@H](C(=O)NCC(N)=O)CSC3` (H-ACQGILPPCGRGGGCG-NH2; linker 2-9-15 via TBMB) and `CC[C@H](C)[C@@H]1NC(=O)CNC(=O)[C@H](CCC(N)=O)NC(=O)[C@@H](NC(=O)[C@H](C)N)CSCc2cc3cc(c2)CSC[C@H](NC(=O)[C@@H]2CCCN2C(=O)[C@@H]2CCCN2C(=O)[C@H](CC(C)C)NC1=O)C(=O)NCC(=O)N[C@@H](CCCNC(=N)N)C(=O)NCC(=O)NCC(=O)NCC(=O)NCC(=O)N[C@H](C(=O)NCC(N)=O)CSC3` (H-ACQGILPPCGRGGGGCG-NH2; linker 2-9-16 via TBMB) are the same in Ki: 42 µM for the first, 42 µM for the second.

Compared with `CC[C@H](C)[C@@H]1NC(=O)[C@H](CO)NC(=O)[C@H](CO)NC(=O)[C@@H]2CSCc3cc(cc(c3)CSC[C@@H](C(=O)NCC(N)=O)NC(=O)[C@@H]3CCCN3C(=O)[C@@H]3CCCN3C(=O)[C@H](CC(C)C)NC1=O)CSC[C@H](NC(=O)[C@H](C)N)C(=O)N[C@@H](CCSC)C(=O)N[C@@H](Cc1ccc(O)cc1)C(=O)N[C@@H](CCC(N)=O)C(=O)N[C@@H](C)C(=O)N[C@@H](C)C(=O)N[C@@H](CC(C)C)C(=O)N2` (H-ACMYQAALCSSILPPCG-NH2; linker 2-9-16 via TBMB), `CC(C)C[C@@H]1NC(=O)[C@H](CCC(N)=O)NC(=O)[C@H](CCCNC(=N)N)NC(=O)[C@@H](NC(=O)[C@H](C)N)CSCc2cc3cc(c2)CSC[C@H](NC(=O)[C@@H]2CCCN2C(=O)[C@@H]2CCCN2C1=O)C(=O)N[C@@H](C)C(=O)N[C@@H](CCC(=O)O)C(=O)N[C@@H](Cc1ccc(O)cc1)C(=O)N[C@@H](C(C)C)C(=O)N[C@H](C(=O)NCC(N)=O)CSC3` is 4.8-fold higher in Ki: 9.4 µM for the first, 45.5 µM for the second. The first binds more tightly here.

Compared with `CC(C)C[C@@H]1NC(=O)[C@H](CCC(N)=O)NC(=O)[C@@H](NC(=O)[C@H](C)N)CSCc2cc3cc(c2)CSC[C@H](NC(=O)[C@@H]2CCCN2C(=O)[C@@H]2CCCN2C(=O)[C@H](CC(C)C)NC1=O)C(=O)N1CCC[C@H]1C(=O)N[C@@H](Cc1ccccc1)C(=O)N[C@@H](CC(N)=O)C(=O)N[C@H](C(=O)NCC(N)=O)CSC3` (H-ACQLLPPCPFNCG-NH2; linker 2-8-12 via TBMB), `CC(C)C[C@@H]1NC(=O)[C@@H]2CSCc3cc(cc(c3)CSC[C@H](NC(=O)[C@H](C)N)C(=O)N3CCC[C@H]3C(=O)N[C@@H](CCC(N)=O)C(=O)N[C@@H](CC(C)C)C(=O)N3CCC[C@H]3C(=O)N3CCC[C@H]3C(=O)N2)CSC[C@@H](C(=O)NCC(N)=O)NC(=O)[C@@H]2CCCN2C(=O)[C@H](Cc2ccc(O)cc2)NC1=O` (H-ACPQLPPCLYPCG-NH2; linker 2-8-12 via TBMB) is 2.6-fold lower in Ki: 19.3 µM for the first, 7.4 µM for the second.

Compared with `CC(C)C[C@@H]1NC(=O)[C@H](CCC(N)=O)NC(=O)[C@H](CCCNC(=N)N)NC(=O)[C@@H](NC(=O)[C@H](C)N)CSCc2cc3cc(c2)CSC[C@H](NC(=O)[C@@H]2CCCN2C(=O)[C@@H]2CCCN2C1=O)C(=O)N[C@@H](CO)C(=O)N[C@@H](Cc1ccccc1)C(=O)N[C@@H](CCC(=O)O)C(=O)N[C@H](C(=O)NCC(N)=O)CSC3` (H-ACRQLPPCSFECG-NH2; linker 2-8-12 via TBMB), `CC(C)C[C@@H]1NC(=O)[C@H](CCC(N)=O)NC(=O)[C@H](CCCNC(=N)N)NC(=O)[C@H](NC(=O)[C@H](C)N)CSCc2cc3cc(c2)CSC[C@H](C(=O)NCC(N)=O)NC(=O)[C@H](C(C)C)NC(=O)[C@H](Cc2ccc(O)cc2)NC(=O)[C@H](CCC(=O)O)NC(=O)[C@H](C)NC(=O)[C@H](CSC3)NC(=O)[C@@H]2CCCN2C(=O)[C@@H]2CCCN2C1=O` is 3.9-fold higher in Ki: 11.6 µM for the first, 45.5 µM for the second.

Compared with `CC(C)C[C@@H]1NC(=O)[C@@H]2CCCN2C(=O)[C@@H](NC(=O)[C@H](C)N)CSCc2cc3cc(c2)CSC[C@H](NC(=O)[C@@H]2CCCN2C(=O)[C@@H]2CCCN2C(=O)[C@H](CC(C)C)NC1=O)C(=O)N[C@@H](Cc1cnc[nH]1)C(=O)N[C@@H](CC(C)C)C(=O)N1CCC[C@H]1C(=O)N[C@@H](CCC(N)=O)C(=O)N[C@H](C(=O)NCC(N)=O)CSC3` (H-ACPLLPPCHLPQCG-NH2; linker 2-8-13 via TBMB), `CC(C)C[C@@H]1NC(=O)[C@H]([C@@H](C)O)NC(=O)[C@@H](NC(=O)[C@H](C)N)CSCc2cc3cc(c2)CSC[C@H](NC(=O)[C@@H]2CCCN2C(=O)[C@@H]2CCCN2C(=O)[C@H](CC(C)C)NC1=O)C(=O)N[C@@H]([C@@H](C)O)C(=O)N1CCC[C@H]1C(=O)N[C@@H](CC(=O)O)C(=O)N[C@@H](CCC(N)=O)C(=O)N[C@H](C(=O)NCC(N)=O)CSC3` (H-ACTLLPPCTPDQCG-NH2; linker 2-8-13 via TBMB) is higher in Ki: 9.3 to 13.3 µM for the first, 32.1 µM for the second.

First: CC(C)C[C@@H]1NC(=O)[C@H](CCC(N)=O)NC(=O)[C@@H]2CCCN2C(=O)[C@@H](NC(=O)[C@H](C)N)CSCc2cc3cc(c2)CSC[C@H](NC(=O)[C@@H]2CCCN2C(=O)[C@@H]2CCCN2C1=O)C(=O)N[C@@H](CCCNC(=N)N)C(=O)N[C@@H](C(C)C)C(=O)N[C@@H](CO)C(=O)N[C@H](C(=O)NCC(N)=O)CSC3 (H-ACPQLPPCRVSCG-NH2; linker 2-8-12 via TBMB)
Second: CC(C)C[C@@H]1NC(=O)[C@H](CCC(N)=O)NC(=O)[C@@H]2CCCN2C(=O)[C@@H]2CSCc3cc(cc(c3)CSC[C@@H](C(=O)NCC(=O)O)NC(=O)[C@@H]3CCCN3C(=O)[C@@H]3CCCN3C1=O)CSC[C@H](NC(=O)[C@H](C)N)C(=O)N[C@@H]([C@@H](C)O)C(=O)N[C@@H](CO)C(=O)N[C@@H](CCCNC(=N)N)C(=O)N2 (H-ACTSRCPQLPPCG-OH; linker 2-6-12 via TBMB)
The Ki of the first is 2.4-fold higher: 4.3 µM for the first, 1.8 µM for the second.
